Experimental data reported in ChEMBL document CHEMBL1141435, “Serinocyclins A and B, cyclic heptapeptides from Metarhizium anisopliae” (J Nat Prod, 2007).

Assays:
Colletotrichum = assay: Antifungal activity against Colletotrichum acutatum at 10 ug/disc after 48 hrs by disc diffusion assay; assay type: functional; conditions: read-out: IZ
How it was run: (§1)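 Fungal targets grown on potato dextrose agar plates (9 cm), each spread with 0.6 mL of a conidial suspension (ca. 1 × 10^6 conidia/mL H2O) and dried 1 h. Samples went onto 7 mm filter paper disks in 10 µL MeOH, air-dried 1 h, then placed on the plates. Inhibition zones were read every 24 h for 4 days. Filipin at 10 µg/disk was the positive control, MeOH and formic acid at 10 µL/disk the negatives.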

Bacillus cereus = assay: Antibacterial activity against Bacillus cereus at 10 ug/disc after 48 hrs by disc diffusion assay; assay type: functional; conditions: read-out: IZ
How it was run: (§2)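 Target strains grown on nutrient agar plates (9 cm), each spread with 0.6 mL of a 24 h nutrient broth culture and dried 1 h. Samples went onto 7 mm filter paper disks in 10 µL MeOH and were air-dried 1 h before placement. Inhibition zones were checked every 24 h for 4 days. Tetracycline at 10 µg/disk was the positive control, MeOH and formic acid at 10 µL/disk the negatives.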

Escherichia coli = assay: Antibacterial activity against Escherichia coli at 10 ug/disc after 48 hrs by disc diffusion assay; assay type: functional; conditions: read-out: IZ; how it was run: as §2
Saccharomyces cerevisiae = assay: Antifungal activity against Saccharomyces cerevisiae at 10 ug/disc after 48 hrs by disc diffusion assay; assay type: functional; conditions: read-out: IZ
How it was run: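 Yeast grown on 1% yeast extract, 2% peptone, 1.5% agar with either 2% dextrose or 2% glycerol. Plates were spread with 0.5 mL of a suspension in H2O adjusted to OD600 0.5 and dried 1 h. Samples went onto 7 mm paper disks in 10 µL MeOH, air-dried 1 h. Zones were read every 24 h for 4 days. Filipin at 10 µg/disk was the positive control, MeOH and formic acid the negatives.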

Beauveria bassiana = assay: Antifungal activity against Beauveria bassiana at 10 ug/disc after 48 hrs by disc diffusion assay; assay type: functional; conditions: read-out: IZ; how it was run: as §1
Botrytis = assay: Antifungal activity against Botrytis cinerea at 10 ug/disc after 48 hrs by disc diffusion assay; assay type: functional; conditions: read-out: IZ; how it was run: as §1
Aedes aegypti = assay: Induction of locomotory deffect in Aedes aegypti Rockefeller larvae after 24 hrs; assay type: functional, organism-based
How it was run: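 Eggs hatched under vacuum for 30 min and larvae kept at 25 °C in tap water with liver powder suspension. At 24 h posthatch, 7–11 larvae per well of a 24-well plate were placed in 0.9 mL food/water. Treatments were added in 100 µL distilled water, and effects were scored 24 h later.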

SMILES | zone of inhibition at 10 µg/disc (Colletotrichum) [mm] | zone of inhibition at 10 µg/disc (Bacillus cereus) [mm] | zone of inhibition at 10 µg/disc (Escherichia coli) [mm] | zone of inhibition at 10 µg/disc (Saccharomyces cerevisiae) [mm] | zone of inhibition at 10 µg/disc (Beauveria bassiana) [mm] | zone of inhibition at 10 µg/disc (Botrytis) [mm] | EC50 (Aedes aegypti) [ppm]
CCCCC[C@@H](O)[C@H]1C(=O)O[C@H](C)[C@@H](O)/C=C/C=C/C=C/C=C/C=C(\C)[C@@H](O)C[C@H](O)C[C@H](O)C[C@H](O)C[C@H](O)C[C@H](O)C[C@@H]1O [FILIPIN] | > 5 | > 5 | > 5 | > 5 | > 5 | > 5 | –
NCC[C@H](O)C[C@H]1NC(=O)[C@H](CO)NC(=O)[C@@H]2C[C@@H](O)CN2C(=O)C2(CC2)NC(=O)[C@H](CO)NC(=O)[C@@H](CO)NC(=O)CCNC1=O [SERINOCYCLIN A] | – | – | – | – | – | – | 59
CN(C)[C@@H]1C(O)=C(C(N)=O)C(=O)[C@@]2(O)C(O)=C3C(=O)c4c(O)cccc4[C@@](C)(O)[C@H]3C[C@@H]12 [TETRACYCLINE] | > 5 | > 5 | > 5 | > 5 | > 5 | > 5 | –
